Reference: ChEMBL document CHEMBL4842351, “Synthesis and evaluation of novel and potent protease activated receptor 4 (PAR4) antagonists based on a quinazolin-4(3H)-one scaffold” (Eur J Med Chem, 2021)
Active and inactive are the calls of the source. The rule behind the calls is not given here.

Assays:
Platelet [1] = assay: Antiplatelet activity against U46619-induced human platelet aggregation in platelet in platelet rich plasma assessed as inhibition of platelet aggregation at 10 uM by photo-turbidimetry method; format: functional, cell-based
Outline: (§1)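 Human PRP prepared as for the aggregation assay and adjusted to 3×10⁸/mL. Compound preincubated for 5 min at 37 °C, then aggregation triggered by AYPGKF, SFLLRN, collagen, ADP or U46619. Maximum percent inhibition taken from 5 min light-transmittance traces. Mean ± SD, n=3.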

[2] = Cytotoxicity against HEK293T cells assessed as cell viability at 10 uM incubated for 48 hrs by CCK-8 assay; format: cell-based, HEK-293T; details: human, read-out: Activity
Outline: (§2)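 HEK293 cells in exponential growth, 4000/well, left to adhere overnight, then exposed to three compound concentrations for 48 h. Equal-volume DMSO served as control. CCK-8 added for 2 h at 37 °C in the dark, absorbance read at 450 nm. Viability = OD sample/OD control × 100; mean ± SD, n=3.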

[3] = Metabolic stability in human liver microsomes assessed as half life incubated for 60 mins by LC-MS/MS analysis; format: ADME, Microsome
[4] = Cytotoxicity against HEK293T cells assessed as cell viability at 20 uM incubated for 48 hrs by CCK-8 assay; format: cell-based, HEK-293T; details: human, read-out: Activity; outline: as §2
[5] = Metabolic stability in mouse liver microsomes assessed as half life incubated for 60 mins by LC-MS/MS analysis; format: ADME, Microsome
Outline: (§3)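 Human, rat or mouse liver microsomes in potassium phosphate buffer at pH ~7.4, warmed to 37 °C with compound (DMSO stock diluted in acetonitrile). Reaction started with NADPH; no-NADPH negative controls. Aliquots taken at 0 and 60 min, quenched in ice-cold acetonitrile with internal standard, and parent measured by LC/MS/MS. t1/2 = 0.693/k from ln concentration vs time; CLint derived from t1/2. Triplicate; mean ± SD.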

[6] = target: T1, Proteinase-activated receptor 2 (Homo sapiens, UniProt P55085); assay: Antagonist activity at human PAR2 expressed in Ga15-HEK293 cells assessed as reduction in PAR2 AP 2-furoyl-LIGRLO-NH2-induced cytosolic calcium incubated for 24 hrs by FLIPR - calcium mobilization assay; format: functional, cell-based
T1 sequence (P55085 whole entry): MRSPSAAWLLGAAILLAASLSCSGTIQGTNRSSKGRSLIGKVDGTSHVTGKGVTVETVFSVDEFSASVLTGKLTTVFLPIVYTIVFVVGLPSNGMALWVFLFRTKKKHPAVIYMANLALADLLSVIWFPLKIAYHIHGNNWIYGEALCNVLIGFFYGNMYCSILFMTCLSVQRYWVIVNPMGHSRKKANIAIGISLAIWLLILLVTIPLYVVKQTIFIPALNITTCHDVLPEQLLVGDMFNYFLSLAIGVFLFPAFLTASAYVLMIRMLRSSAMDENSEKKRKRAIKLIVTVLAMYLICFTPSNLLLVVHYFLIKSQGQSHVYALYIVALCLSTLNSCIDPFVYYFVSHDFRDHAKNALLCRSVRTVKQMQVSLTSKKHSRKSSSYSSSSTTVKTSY
Outline: (§4)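 HEK293/Gα15 cells stably expressing human PAR1, PAR2 or PAR4, seeded at 45,000 cells/well and grown for 24 h at 37 °C, 5% CO₂. Cells loaded with calcium dye for 60 min at 37 °C in the dark. Compounds diluted from DMSO in HBSS and preincubated in the dark at room temperature. Agonists: SFFLRR (PAR1), 2-furoyl-LIGRLO-NH₂ (PAR2), AYPGKF-NH₂ (PAR4). Fluorescence read on FLIPR; 10-point half-log curves; mean of ≥2 determinations.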

Platelet [7] = assay: Antiplatelet activity against collagen-induced human platelet aggregation in platelet in platelet rich plasma assessed as inhibition of platelet aggregation at 10 uM by photo-turbidimetry method; format: functional, cell-based; outline: as §1
[8] = Metabolic stability in rat liver microsomes assessed as half life incubated for 60 mins by LC-MS/MS analysis; format: ADME, Microsome; outline: as §3
[9] = Metabolic stability in human liver microsomes assessed as intrinsic clearance incubated for 60 mins by LC-MS/MS analysis; format: ADME, Microsome; details: 1 h
[10] = Cytotoxicity against HEK293T cells assessed as cell viability at 1 uM incubated for 48 hrs by CCK-8 assay; format: cell-based, HEK-293T; details: human, read-out: Activity; outline: as §2
Platelet [11] = assay: Antiplatelet activity against AYPGKF-NH2-induced human platelet in platelet rich plasma assessed as inhibition of platelet aggregation at 10 uM by photo-turbidimetry method; format: functional, cell-based; outline: as §1
Platelet [12] = assay: Antiplatelet activity against SFLLRN-NH2-induced human platelet in platelet rich plasma assessed as inhibition of platelet aggregation at 10 uM by photo-turbidimetry method; format: functional, cell-based; outline: as §1
[13] = Metabolic stability in mouse liver microsomes assessed as intrinsic clearance incubated for 60 mins by LC-MS/MS analysis; format: ADME, Microsome; details: 1 h; outline: as §3
Platelet [14] = assay: Antiplatelet activity against ADP-induced human platelet aggregation in platelet in platelet rich plasma assessed as inhibition of platelet aggregation at 10 uM by photo-turbidimetry method; format: functional, cell-based; outline: as §1
[15] = Metabolic stability in rat liver microsomes assessed as intrinsic clearance incubated for 60 mins by LC-MS/MS analysis; format: ADME, Microsome; details: 1 h; outline: as §3
[16] = target: T2, Proteinase-activated receptor 4 (Homo sapiens, UniProt Q96RI0); assay: Antagonist activity at human PAR4 expressed in Ga15-HEK293 cells assessed as reduction in PAR4 AP AYPGKF-NH2-induced cytosolic calcium incubated for 24 hrs by FLIPR - calcium mobilization assay; format: functional, cell-based; outline: as §4
T2 sequence (Q96RI0 whole entry): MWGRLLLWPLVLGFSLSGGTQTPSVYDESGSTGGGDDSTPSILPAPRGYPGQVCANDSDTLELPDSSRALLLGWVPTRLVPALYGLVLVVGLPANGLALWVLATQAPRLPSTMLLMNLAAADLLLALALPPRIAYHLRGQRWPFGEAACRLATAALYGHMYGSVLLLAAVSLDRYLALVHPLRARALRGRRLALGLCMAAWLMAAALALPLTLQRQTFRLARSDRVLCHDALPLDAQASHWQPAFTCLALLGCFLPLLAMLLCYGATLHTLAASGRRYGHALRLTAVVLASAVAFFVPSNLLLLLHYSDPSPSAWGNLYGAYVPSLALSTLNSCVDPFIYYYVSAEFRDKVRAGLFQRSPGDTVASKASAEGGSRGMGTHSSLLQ

[17] = target: T3, Proteinase-activated receptor 1 (Homo sapiens, UniProt P25116); assay: Antagonist activity at human PAR1 expressed in Ga15-HEK293 cells assessed as reduction in PAR1 AP SFFLRR-NH2-induced cytosolic calcium incubated for 24 hrs by FLIPR - calcium mobilization assay; format: functional, cell-based; outline: as §4
T3 sequence (P25116 whole entry): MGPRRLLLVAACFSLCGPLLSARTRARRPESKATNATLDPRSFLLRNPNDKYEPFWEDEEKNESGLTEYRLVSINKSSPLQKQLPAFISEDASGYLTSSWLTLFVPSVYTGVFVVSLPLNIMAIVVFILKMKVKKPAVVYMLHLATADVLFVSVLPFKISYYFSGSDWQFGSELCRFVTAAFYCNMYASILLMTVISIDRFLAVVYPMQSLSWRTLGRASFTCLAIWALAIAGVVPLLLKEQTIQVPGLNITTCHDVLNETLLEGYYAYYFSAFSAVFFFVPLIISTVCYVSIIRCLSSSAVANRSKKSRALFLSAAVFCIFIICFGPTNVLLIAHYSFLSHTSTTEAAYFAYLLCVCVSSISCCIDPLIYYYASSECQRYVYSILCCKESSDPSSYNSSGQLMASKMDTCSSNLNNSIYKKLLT

- half-life [3]: 7.4 h
- half-life [5]: 7.13 h
- IC50 [6]: > 1000 nM
- half-life [8]: 5.38 h
- CLH [9]: 3.51 mL/min/g
- CLH [13]: 12.8 mL/min/g
- CLH [15]: 7.73 mL/min/g
- IC50 [16]: 1.2 nM
- IC50 [17]: > 3160 nM
SMILES: Cc1cc(-c2nc3c(Cl)cc(OCCNS(=O)(=O)c4ccc(C(F)(F)F)cc4)cc3s2)c2ncn(C)c(=O)c2c1
- Activity (Platelet [1]): inactive
- viability at 48 h, 10 µM [2]: 76.8%
- viability at 48 h, 20 µM [4]: 61.8%
- Activity (Platelet [7]): inactive
- viability at 48 h, 1 µM [10]: 87.7%
- Activity (Platelet [11]): Active
- Activity (Platelet [12]): inactive
- Activity (Platelet [14]): inactive
